# This is a sample that favours compounds with a hit; in the whole collection about 1.5% have one here.
# ABCG2 inh: blocks JC-1 efflux by human ABCG2 transporter; 190,000 compounds, 0.1% hits; Q9UNQ0; inhibition, % at 6.6 µM; IgMXP3 cells, flow cytometry;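 active = inhibition above 80%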;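 also: 0% = DMSO and 100% = nicardipine control wells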
#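 material = IgMXP3 (ABCG2) plus far-red-tagged CCRF-Adr (ABCB1) cells | amount = 3 million cells/mL, equal mix of both lines | also added = JC-1 transporter substrate | dosing = one concentration, 6.6 µM final | schedule = 10 min at 25 °C | measured by = flow cytometric JC-1 green MFI at 530 nm | read-out basis = percent efflux inhibition, scaled nicardipine 100% to DMSO 0%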
# EP2 antag: inhibitors of human EP2 prostaglandin E2 receptor; AID 1422; 260,000 compounds, 0.52% hits; C6 glioma cells expressing human EP2, cAMP TR-FRET; cells stimulated with saturating PGE2; inhibition, % at 25 µM; P43116;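 active = percent inhibition above 40 after rounding to a whole number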;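 also: rat C6 glioma host cells with rolipram phosphodiesterase inhibitor present; the protocol text gives 20 µM as final concentration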
# ABCB1 inh: human ABCB1 inhibition, ABCG2 as counter-screen | P08183 | CCRF-Adr cells, JC-1 efflux, flow cytometry | inhibition, % at 6.6 µM | 190,000 compounds, 0.067% hits | AID 1326; in the data active = inhibition above about 40%;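 also: 0% = vehicle and 100% = reference inhibitor; higher value means more JC-1 retained so stronger ABCB1 efflux block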
# Target sequence (P08183 whole entry, looked up): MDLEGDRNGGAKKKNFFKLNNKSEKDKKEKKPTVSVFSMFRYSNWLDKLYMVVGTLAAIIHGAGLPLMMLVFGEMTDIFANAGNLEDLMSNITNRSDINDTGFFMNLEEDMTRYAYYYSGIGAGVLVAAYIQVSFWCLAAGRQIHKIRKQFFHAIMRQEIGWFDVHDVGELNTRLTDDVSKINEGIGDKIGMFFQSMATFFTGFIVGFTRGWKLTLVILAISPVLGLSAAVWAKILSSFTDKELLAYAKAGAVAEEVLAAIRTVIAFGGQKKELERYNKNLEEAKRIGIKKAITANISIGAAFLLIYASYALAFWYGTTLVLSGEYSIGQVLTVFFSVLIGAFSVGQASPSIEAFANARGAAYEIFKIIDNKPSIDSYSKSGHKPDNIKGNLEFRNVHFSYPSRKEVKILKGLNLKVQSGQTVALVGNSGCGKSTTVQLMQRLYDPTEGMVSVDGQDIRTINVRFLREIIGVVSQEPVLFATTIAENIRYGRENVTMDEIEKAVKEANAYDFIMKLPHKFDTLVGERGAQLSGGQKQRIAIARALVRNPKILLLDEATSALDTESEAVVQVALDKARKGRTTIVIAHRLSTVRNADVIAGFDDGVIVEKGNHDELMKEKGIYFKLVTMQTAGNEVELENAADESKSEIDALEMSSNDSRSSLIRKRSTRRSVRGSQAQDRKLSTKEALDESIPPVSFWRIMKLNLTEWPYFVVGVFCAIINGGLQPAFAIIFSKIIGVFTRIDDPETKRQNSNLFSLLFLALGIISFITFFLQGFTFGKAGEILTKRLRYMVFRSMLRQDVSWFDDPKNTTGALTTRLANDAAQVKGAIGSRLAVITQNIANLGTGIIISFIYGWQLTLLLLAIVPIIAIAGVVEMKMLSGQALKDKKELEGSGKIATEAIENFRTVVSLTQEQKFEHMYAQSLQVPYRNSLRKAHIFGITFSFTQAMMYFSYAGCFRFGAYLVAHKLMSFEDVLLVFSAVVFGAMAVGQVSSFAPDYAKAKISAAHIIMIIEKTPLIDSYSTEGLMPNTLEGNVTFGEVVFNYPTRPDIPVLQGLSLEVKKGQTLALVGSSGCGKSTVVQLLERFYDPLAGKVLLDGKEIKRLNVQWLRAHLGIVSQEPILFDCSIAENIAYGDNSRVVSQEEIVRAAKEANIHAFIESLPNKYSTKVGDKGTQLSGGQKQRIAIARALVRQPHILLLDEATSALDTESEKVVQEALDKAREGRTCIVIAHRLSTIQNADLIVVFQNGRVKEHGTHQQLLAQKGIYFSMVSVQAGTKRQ
# EP2 modulator: modulators of human EP2 prostaglandin E2 receptor | EP2-expressing cells, cAMP HTRF FRET, PGE2 co-stimulation | induction, % at 25 µM | P43116 | 260,000 compounds, 0.83% hits;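 active = compounds whose cAMP rise, as percent of the full-agonist control response, exceeds 60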;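 also: rat C6 glioma line stably carrying human EP2 under a CMV promoter; the protocol text gives 20 µM as final concentration; 100% = response of wells given 1 µM PGE2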
# RBBP9 inhibitor: inhibitors of human serine hydrolase RBBP9. O75884. recombinant RBBP9, FP-Rh probe fluorescence polarization. inhibition, % at 7.94 µM. 220,000 compounds, 0.2% hits. AID 1515;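 active = inhibition above the campaign mean of all tested compounds plus 3 SD, cut at about 14% in these data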;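 also: plate controls were DMSO wells with RBBP9 for no effect and wells lacking RBBP9 protein for full effect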
#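 System: RBBP9 protein / Buffer or medium: Tris/NaCl buffer pH 8.0 with 0.1% Pluronic / Probe or stimulus: Serine-hydrolase probe FP-Rh, 375 nM pre-mixing / Dosing: 7.94 µM single dose, 0.794% DMSO / Times: enzyme-compound preincubation 30 min, then probe labeling 45 min, 25 °C / Technique: fluorescence polarization (mP), excitation 525 nm, emission 598 nm / Replication: singlicate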
# EP2 cAMP induct: EP2 receptor cAMP induction, counter-screens negative; shares compounds with EP2 modulator; C6 glioma EP2 cells, cAMP HTRF induction; plus low (about EC15) PGE2 agonist; calls only at 20 µM (by protocol); 1,300 compounds, 47% hits; AID 1080;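 active = cAMP induction above 50% in the main assay while under 30% in all four parallel counter assays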;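 also: rat C6 glioma cells stably expressing human EP2 receptor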
# * marks the source's active call; other numbers are inactive results; i = inactive; · = not tested or not shown; + = active, no number; ! = a repeat was not active.
SMILES,ABCG2 inh,EP2 antag,ABCB1 inh,EP2 modulator,RBBP9 inhibitor,EP2 cAMP induct
C=C(C)COc1ccc2c(c1)CC[C@@H]1[C@H]3C/C(=N/O)C(=O)[C@]3(C)CC[C@@H]21,·,30,·,63*,·,i
Cn1c(C(=O)N2CCCc3ccccc32)cc2sccc21,2,9,1,66*,-1,+
Cc1cc(NCCNS(=O)(=O)c2ccc3c(c2)oc(=O)n3C)c2ccccc2n1,·,8,·,-14,·,·
O=S1(=O)c2ccccc2N=NN1Cc1cc(Cl)cc(Cl)c1,2,11,0,11,4,·
COc1ccc2cc1Oc1ccc(cc1)CC1c3c(cc(OC)c4c3Oc3cc5c(cc3O4)CCNC5C2)CCN1C (configuration not stated),·,14,·,-13,-4,·
COc1ccc2cc(C)c3nnc(SCC(=O)N4c5ccccc5CC4C)n3c2c1 (configuration not stated),·,7,·,0,·,·
COc1cc(OC)cc(-c2nnc(SCC(=O)N3CCN(C(=O)c4ccco4)CC3)o2)c1,·,11,·,-2,·,·
COc1ccc2cc(CN(Cc3ccccc3OC)Cc3nnnn3C3CCCCC3)c(=O)[nH]c2c1,·,3,·,58,·,·
CCOC(=O)c1c(-c2ccc(C)o2)csc1NC(=O)CN1CCCCC1,13,4,1,66*,-14,i
CCOC(=O)c1c(C)nc2ccc(Cl)cc2c1-c1ccccc1,8,2,0,33,-1,·
CC12COC3(C(=O)Nc4ccc(Cl)cc4)CC1CCC32C (configuration not stated),8,12,2,-118,-8,·
COc1ccc(NCc2nnc(SCC(=O)Nc3ccc(Br)cc3)n2C)cc1,·,5,·,-12,·,·
CCn1ncc(Cl)c1C(=O)Nc1cc(Cl)ccc1Cl,6,7,0,70*,-1,+
CC(C)Sc1cc(N2CCOCC2)nc(-c2ccccc2)n1,2,2,0,74*,-6,+
O=C1NC(CC(=O)N2C3CCC2CC(c2ccc(F)cc2)C3)c2ccccc21 (configuration not stated),·,8,·,-73,·,·
O=C(CSc1nnc(COc2cccc3cccnc23)n1CC1CCCO1)Nc1ccccc1F (configuration not stated),·,1,·,-16,·,·
CC1(C)Cc2nc3nc(SCC(=O)Nc4ccccc4)nc(N)c3cc2CO1,6,6,0,71*,-5,+
CCCOc1ccccc1C1NC(=O)NC(C)=C1C(=O)OCCOC (configuration not stated),9,10,0,17,-15,·
COc1ccc(OC)c(C(=O)c2coc3ccc(OCC(=O)O)cc23)c1,5,14,1,65*,4,i
CCc1nnc2n1N=C(c1ccc(-c3cc(Cl)ccc3Cl)o1)CS2,1,1,0,68*,-5,+
CCC(=O)Oc1ccc(C(CC)C(CC)c2ccc(OC(=O)CC)cc2)cc1 (configuration not stated),0,9,0,69*,-4,+
C=C[C@@](C)(O)CCC1C(=C)C[C@H](O)C2C(C)(C)CCCC12C (some centres not stated),·,10,·,79*,·,+
CCc1nc(-c2ccc(-c3ccc(Cl)cc3)nc2OC)no1,·,13,·,-32,·,·
CC(C)Cn1cnc2c1c(=O)n(C)c(=O)n2C,0,8,0,23,-2,·
COc1cccc(NC(=O)CN2CCC(Nc3nc(C)c(C)c(=O)[nH]3)CC2)c1,·,8,·,-24,·,·
SMILES,ABCG2 inh,EP2 antag,ABCB1 inh,EP2 modulator,RBBP9 inhibitor,EP2 cAMP induct
CC(=O)O[C@H]1C[C@@H](OC(C)=O)C(C)(C)C2C[C@@H](OC(C)=O)[C@]3(C)C([C@H](OC(C)=O)C[C@@]4(C)[C@H](c5ccoc5)OC(=O)[C@H]5O[C@]543)[C@]21C (some centres not stated),·,9,·,70*,·,+
Cc1ccc(C)c(NC(=S)N(Cc2ccco2)C(C)c2cccs2)c1 (configuration not stated),5,5,1,68*,1,i
COc1ccc(CN2CCc3c(nc(N4CCCCC4)[nH]c3=O)C2)c(OC)c1,·,·,·,2,·,·
C=CCSc1nc2sc(C)c(C)c2c(=O)n1CC=C,1,8,0,71*,7,i
COC(=O)c1c(C)nc2ccccc2c1-c1ccccc1,4,6,1,89*,-7,i
Cc1ccc(C(C(=O)NC2CCCCC2)N(Cc2cccs2)C(=O)c2ccco2)cc1 (configuration not stated),·,15,·,50,·,·
N#Cc1cn(-c2ccccc2)nc1-c1cc2ccccc2oc1=O,6,8,0,65*,-10,i
CNC(=S)N1CCC(c2nc3ccccc3o2)CC1,·,7,·,-19,·,·
Cc1cccc2cc(C#N)c(SCC(=O)Nc3ccc(N(C)C)cc3)nc12,·,11,·,4,·,·
Cc1ccc2c(c1)c1c3n2CCN(C(=O)CN2CCN(C)CC2)C3CCC1 (configuration not stated),1,12,0,-48,-2,·
C1CCc2nnc(-c3nnc4n3CCCCC4)n2CC1,0,-4,0,10,2,·
Cc1ccc(-c2csc3ncnc(N4CCc5ccccc5C4)c23)cc1,0,4,0,70*,-7,i
C=CCSc1nccc(-c2cc(Cl)sc2Cl)n1,0,17,0,67*,-2,i
CC1Cc2ccccc2N1C(=O)CSc1nnc(Cc2ccccc2)n1CCc1ccccc1 (configuration not stated),6,·,4,66*,-10,i
COc1ncnc2c1oc1nc(CC(C)C)c3c(c12)CCCC3,7,9,2,68*,-1,+
CN(C)C(=O)CNc1n[nH]c(=S)[nH]c1=O,·,28,·,-4,-6,·
COc1cnc(SCc2c(Cl)cccc2Cl)nc1Cl,4,6,1,74*,0,+
CCN(c1cccc(C)c1)S(=O)(=O)c1ccc2c3c(cccc13)C(=O)N2,3,15,1,79*,-14,+
CC(=O)c1ccc2c(c1)Nc1ccccc1S2,28,20,1,-15,2,·
O=C(O)c1ccc(C(=O)c2ccccc2)c(C(=O)O)c1,·,5,·,12,·,·
CCOc1ccccc1NC(=O)CN1CCc2nc(N3CCCC3)[nH]c(=O)c2C1,·,7,·,-43,·,·
Cc1oc(-c2ccccc2)cc1C(=O)Nc1cccc(/C=C/C(=O)O)c1,0,9,0,92*,-3,+
Cc1ccc(Cl)cc1NC1=NC(=S)N(C(C)C)C12CCCCC2,2,7,1,93*,2,+
CC(C)NC(=S)N/N=C1\CCCCC1C1CCCCC1 (configuration not stated),-1,0,0,81*,-4,+
Cc1sc(NC(=O)c2cccs2)c(C(=O)OC(C)C)c1C,12,8,1,78*,-5,+
CCOc1ccc(N2CC(C(=O)Nc3cccc(Cl)c3Cl)CC2=O)cc1 (configuration not stated),·,11,·,-25,·,·

# Screening data deposited in PubChem BioAssay by several laboratories.
